Reference: PMC9391279 (Cell chemical biology, 2022)

What was measured:
BRD4(BD2) = conditions: read-out: KD,BD2, ref Faivre et al., 2020; cited from earlier work
BRD4(BD1) = conditions: read-out: KD,BD1, ref Faivre et al., 2020; cited from earlier work
BRD4 in MDA-MB-231 cells [1] = target: T1, BRD4 in MDA-MB-231 cells (Homo sapiens, UniProt O60885); experiment: BRD4 degradation rescue experiments, MDA-MB-231; assay type: cell-based, H. sapiens; conditions: for Rescue of CS-JQ1-induced BRD4 degradation by co-treatment: MDA-MB-231, co-treatment with CS-JQ1, 5 h; for Rescue of dBET6-induced BRD4 degradation by co-treatment: MDA-MB-231, co-treatment with dBET6, 5 h
Keap1-BTB domain = Keap1-BTB domain (Homo sapiens, UniProt Q14145); experiment: TR-FRET ligand displacement assay, Keap1-BTB domain; assay type: binding
BRD4 in MCF7 cells [2] = target: T2, BRD4 in MCF7 cells (Homo sapiens, UniProt O60885); experiment: BRD4 degradation rescue experiments, MCF7; assay type: cell-based, H. sapiens; conditions: for Rescue of CS-JQ1-induced BRD4 degradation by co-treatment: MCF7, co-treatment with CS-JQ1, 5 h; for Rescue of dBET6-induced BRD4 degradation by co-treatment: MCF7, co-treatment with dBET6, 5 h
BRD4 in MCF7 cells [3] = target: T2, BRD4 in MCF7 cells; experiment: TR-FRET BRD4 quantification, 24-well plate format, MCF7; assay type: cell-based, H. sapiens; conditions: MCF7, 5 h treatment, 1 h washout
Keap1-Kelch domain = Keap1-Kelch domain (Homo sapiens, UniProt Q14145); experiment: TR-FRET ligand displacement assay, Keap1-Kelch domain; assay type: binding
BRD4 in MDA-MB-231 cells [4] = target: T1, BRD4 in MDA-MB-231 cells; experiment: TR-FRET BRD4 quantification, 24-well plate format, MDA-MB-231; assay type: cell-based, H. sapiens; conditions: MDA-MB-231, 5 h treatment, 1 h washout
BRD4 = experiment: TR-FRET ligand displacement assays with recombinant BRD4; assay type: binding, human; conditions: Figure 4B
Summary of the method: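 Tracer displacement of JQ1-FITC (20 nM) from 4 nM GST-BRD4(BD1) or GST-BRD4(BD2) with 4 nM CoraFluor-1 anti-GST VHH, in HEPES/NaCl/BSA/Tween buffer, pH 7.5. Endogenous BRD4 was tested in clarified MCF7 lysate at 0.8 mg/mL total protein. Floor was a 10 μM reference inhibitor; ceiling was no inhibitor. Four-parameter IC50 fits were converted to KD,app by Cheng-Prusoff using tracer KD,app.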

BRD4 in MDA-MB-231 cells [5] = target: T1, BRD4 in MDA-MB-231 cells; experiment: BRD4 ubiquitination by immunoprecipitation / Western blot; assay type: cell-based, H. sapiens; conditions: MDA-MB-231, 5 h
BRD4 in MDA-MB-231 cells [6] = target: T1, BRD4 in MDA-MB-231 cells; experiment: TR-FRET BRD4 quantification, 96-well plate format; assay type: cell-based, H. sapiens; conditions: MDA-MB-231, 30 min to 10 h, 96-well no wash-out
[7] = test system: full-length Keap1 and individual BRD4 bromodomains; assay type: biochemical; conditions: BRD4(BD1) or BRD4(BD2)

Sequence of Keap1-BTB domain (Q14145 whole entry, the tested form may be a part): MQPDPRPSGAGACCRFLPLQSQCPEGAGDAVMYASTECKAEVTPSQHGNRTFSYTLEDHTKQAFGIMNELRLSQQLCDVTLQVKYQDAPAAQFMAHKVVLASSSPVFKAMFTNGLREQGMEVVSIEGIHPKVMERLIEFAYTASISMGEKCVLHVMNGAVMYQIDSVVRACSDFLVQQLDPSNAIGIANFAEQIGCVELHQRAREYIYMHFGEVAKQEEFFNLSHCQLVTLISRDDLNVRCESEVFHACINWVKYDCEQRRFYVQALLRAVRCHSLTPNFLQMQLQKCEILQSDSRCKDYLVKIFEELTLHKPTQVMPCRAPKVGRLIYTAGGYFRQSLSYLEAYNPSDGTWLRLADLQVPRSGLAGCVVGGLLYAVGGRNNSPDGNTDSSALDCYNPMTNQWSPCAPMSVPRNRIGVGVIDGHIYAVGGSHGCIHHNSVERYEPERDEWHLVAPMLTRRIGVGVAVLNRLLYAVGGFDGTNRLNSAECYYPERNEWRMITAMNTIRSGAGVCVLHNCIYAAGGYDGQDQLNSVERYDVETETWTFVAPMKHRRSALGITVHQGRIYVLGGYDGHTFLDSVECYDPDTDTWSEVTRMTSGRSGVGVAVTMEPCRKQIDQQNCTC
Sequence of Keap1-Kelch domain (Q14145 whole entry, the tested form may be a part): as above

Structure (SMILES) | Rescue of CS-JQ1-induced BRD4 degradation by co-treatment (BRD4 in MDA-MB-231 cells [1]) | Rescue of CS-JQ1-induced BRD4 degradation by co-treatment (BRD4 in MCF7 cells [2]) | Rescue of dBET6-induced BRD4 degradation by co-treatment (BRD4 in MCF7 cells [2]) | Rescue of dBET6-induced BRD4 degradation by co-treatment (BRD4 in MDA-MB-231 cells [1]) | further results
CCS(=O)(=O)Nc1ccc(Oc2ccc(F)cc2F)c(-c2cn(C)c(=O)c3[nH]ccc23)c1 [ABBV-075, ABBV-075 (Mivebresib)] | – | – | – | – | Kd (BRD4(BD2)): 2.5 nM; Kd (BRD4(BD1)): 13.8 nM
COC(=O)[C@]12CCC(C)(C)C[C@H]1[C@H]1C(=O)C=C3[C@@]4(C)C=C(C#N)C(=O)C(C)(C)[C@@H]4CC[C@@]3(C)[C@]1(C)CC2 [CDDO-Me, bardoxolone methyl] | not altered | – | – | – | Kd (Keap1-BTB domain): 24 nM
CC1=C(O)C(=O)C=C2C1=CC=C1[C@@]2(C)CC[C@@]2(C)[C@@H]3C[C@](C)(C(=O)O)CC[C@]3(C)CC[C@]12C [CS, celastrol] | reduced CS-JQ1 degradation efficiency | reduced CS-JQ1 degradation efficiency | – | – | –
CC1=C(O)C(=O)C=C2C1=CC=C1[C@@]2(C)CC[C@@]2(C)[C@@H]3C[C@](C)(C(=O)NCCCOCCOCCOCCCNC(=O)CC4N=C(c5ccc(Cl)cc5)c5c(sc(C)c5C)-n5c(C)nnc54)CC[C@]3(C)CC[C@]12C (stereo partly drawn) [CS-JQ1, (2R,4aS,6aS,12bR,14aS,14bR)-N-(1-(4-(4-chlorophenyl)-2,3,9-trimethyl-6H-thieno[3,2-f][1,2,4]triazolo[4,3-a][1,4]diazepin-6-yl)-2-oxo-7,10,13-trioxa-3-azahexadecan-16-yl)-10-hydroxy-2,4a,6a,9,12b,14a-hexamethyl-11-oxo-1,2,3,4,4a,5,6,6a,11,12b,13,14,14a,14b-tetradecahydropicene-2-carboxamide] | – | – | – | – | BRD4 level by TR-FRET after treatment (in words) (BRD4 in MCF7 cells [3]): dose-dependent and efficient degradation of BRD4; Binding to the Keap1 Kelch domain (in words) (Keap1-Kelch domain): lost the ability to bind; BRD4 level by TR-FRET after treatment (in words) (BRD4 in MDA-MB-231 cells [4]): dose-dependent and efficient degradation of BRD4; Affinity for the Keap1 BTB domain (in words) (Keap1-BTB domain; compared with celastrol): slightly improved affinity; Target engagement with BRD4 (in words) (BRD4): validated target engagement with BRD4; Induction of BRD4 ubiquitination (BRD4 in MDA-MB-231 cells [5]): induce BRD4 ubiquitination; BRD4 degradation kinetics (in words) (BRD4 in MDA-MB-231 cells [6]): slightly slower kinetics; Ternary complex formation between full-length Keap1 and individual BRD4 bromodomains [7]: could induce ternary complex formation
NS(=O)(=O)OC[C@@H]1C[C@@H](n2ccc3c(N[C@H]4CCc5ccccc54)ncnc32)C[C@@H]1O [MLN4924] | restored BRD4 levels | restored BRD4 levels | attenuated | attenuated | –
NS(=O)(=O)OC[C@H]1C[C@@H](Nc2ccnc3cc(-c4cccc(SC(F)(F)F)c4)nn23)[C@H](O)[C@@H]1O [MLN7243] | restored BRD4 levels | restored BRD4 levels | attenuated | attenuated | –
Cc1ncsc1-c1ccc(CNC(=O)[C@@H]2C[C@@H](O)CN2C(=O)[C@@H](NC(=O)COCCOCCOCCNC(=O)C[C@@H]2N=C(c3ccc(Cl)cc3)c3c(sc(C)c3C)-n3c(C)nnc32)C(C)(C)C)cc1 [MZ1] | – | – | – | – | BRD4 degradation kinetics (in words) (BRD4 in MDA-MB-231 cells [6]): slightly slower degradation kinetics
CC(C)C[C@H](NC(=O)[C@H](Cc1ccccc1)NC(=O)c1cnccn1)B(O)O [bortezomib] | – | – | attenuated | attenuated | –
Nc1cccc2c1C(=O)N(C1CCC(=O)NC1=O)C2=O (stereo not drawn) [pomalidomide] | – | – | attenuated | attenuated | –
